Experimental data from ChEMBL document CHEMBL4145661, “H2O2/Peroxynitrite-Activated Hydroxamic Acid HDAC Inhibitor Prodrugs Show Antileukemic Activities against AML Cells” (ACS Med Chem Lett, 2018).
Each block holds one molecule with its values, some of them ahead of it. Active and inactive are the calls of the source. The rule behind the calls is not given here.

Assays:
MV4-11 [1] = assay: Cytotoxicity against human MV4-11 cells assessed as reduction in cell viability up to 10 uM after 72 hrs by MTT assay; assay type: functional, cell-based
MV4-11 [2] = assay: Cytotoxicity against human MV4-11 cells assessed as reduction in cell viability after 72 hrs by MTT assay; conditions: MV4-11, 72 h
U-937 [3] = assay: Cytotoxicity against human U937 cells assessed as reduction in cell viability at 0.25 to 2.5 uM after 72 hrs by MTT assay; assay type: functional, cell-based
MV4-11 [4] = assay: Cytotoxicity against human MV4-11 cells assessed as reduction in cell viability at 0.05 to 0.5 uM cotreated with up to 500 nM of 4-CPA measured after 72 hrs by MTT assay; assay type: functional, cell-based
PBMC = assay: Cytotoxicity against human PBMC assessed as reduction in cell viability after 72 hrs by MTT assay; assay type: functional, cell-based
Outline: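 Peripheral blood mononuclear cells from two healthy donors, viability measured by MTT assay.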

U-937 [5] = assay: Cytotoxicity against human U937 cells assessed as reduction in cell viability after 72 hrs by MTT assay; conditions: U-937, 72 h
[6] = biological target: T1, Histone deacetylase (Homo sapiens) (UniProt Q13547+O15379+Q9UBN7+Q92769+Q9UQL6+Q8WUI4+Q9BY41+Q96DB2+P56524+Q9UKV0+Q969S8); assay: Inhibition of HDAC in human MV4-11 cells assessed as increase in acetylation of alpha-tubulin after 6 hrs by Western blot analysis; assay type: cell-based
Outline: (§1)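 Western blot of MV4-11 cells after 6 h exposure at the indicated concentrations, probing acetyl-histone H4 and acetyl-α-tubulin. Densitometry normalized to GAPDH, fold change relative to SAHA treatment. Blot representative of three experiments.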

[7] = biological target: T1, Histone deacetylase (Homo sapiens); assay: Inhibition of HDAC in human MV4-11 cells assessed as increase in acetylation of histone H4 after 6 hrs by Western blot analysis; assay type: cell-based; outline: as §1
[8] = biological target: T1, Histone deacetylase (Homo sapiens); assay: Inhibition of HDAC in human U937 cells assessed as increase in acetylation of alpha-tubulin after 6 hrs by Western blot analysis; assay type: cell-based
[9] = biological target: T1, Histone deacetylase (Homo sapiens); assay: Inhibition of HDAC in human U937 cells assessed as increase in acetylation of histone H4 after 6 hrs by Western blot analysis; assay type: cell-based
[10] = biological target: T1, Histone deacetylase (Homo sapiens); assay: Inhibition of HDAC in human PBMC assessed as increase in acetylation of histone H4 at 5 to 10 uM after 6 hrs by Western blot analysis; assay type: cell-based
Outline: (§2)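 Peripheral blood mononuclear cells from one healthy donor, treated at 5 and 10 μM and compared against vehicle control. Acetyl-histone H4 and acetyl-α-tubulin assessed by Western blot.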

[11] = biological target: T1, Histone deacetylase (Homo sapiens); assay: Inhibition of HDAC in human PBMC assessed as increase in acetylation of alpha-tubulin at 5 to 10 uM after 6 hrs by Western blot analysis; assay type: cell-based; outline: as §2
[12] = Chemical stability of the compound in PBS at 100 uM at pH 7.4 after 72 hrs at 37 degC in presence of GSH by HPLC method; assay type: physicochemical; conditions: buffer, pH 7.4, 72 h
MV4-11 [13] = assay: Cytotoxicity against human MV4-11 cells assessed as reduction in cell viability at 2.5 uM pretreated with GSH for 2 hrs followed by compound addition measured after 72 hrs by MTT assay; assay type: functional, cell-based
MV4-11 [14] = assay: Cytotoxicity against human MV4-11 cells assessed as reduction in cell viability at 2.5 uM pretreated with GSHEE for 2 hrs followed by compound addition measured after 72 hrs by MTT assay; assay type: functional, cell-based
MV4-11 [15] = assay: Cytotoxicity against human MV4-11 cells assessed as reduction in cell viability at 2.5 uM pretreated with catalase for 2 hrs followed by compound addition measured after 72 hrs by MTT assay; assay type: functional, cell-based
MV4-11 [16] = assay: Cytotoxicity against human MV4-11 cells assessed as reduction in cell viability at 2.5 uM pretreated with SOD for 2 hrs followed by compound addition measured after 72 hrs by MTT assay; assay type: functional, cell-based
MV4-11 [17] = assay: Cytotoxicity against human MV4-11 cells assessed as reduction in cell viability at 2.5 uM pretreated with LPS for 2 hrs followed by compound addition measured after 72 hrs by MTT assay; assay type: functional, cell-based
MV4-11 [18] = assay: Cytotoxicity against human MV4-11 cells assessed as reduction in cell viability at 2.5 uM pretreated with BSO for 2 hrs followed by compound addition measured after 72 hrs by MTT assay; assay type: functional, cell-based
MV4-11 [19] = assay: Potentiation of cytarabine-induced cytotoxicity against human MV4-11 cells assessed as reduction in cell viability at 2.5 uM after 72 hrs by MTT assay; assay type: functional, cell-based
Outline: (§3)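 MV4-11 cells given prodrug (2.5 or 0.5 μM) with cytarabine for 72 h. Viability by MTT; mean ± SD, n = 6.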

MV4-11 [20] = assay: Potentiation of cytarabine-induced cytotoxicity against human MV4-11 cells assessed as increase in cleaved caspase 3 level at 2.5 uM after 24 hrs by Western blot analysis; assay type: functional, cell-based
Outline: (§4)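 MV4-11 cells exposed 24 h to prodrug (2.5 or 0.5 μM) and/or cytarabine (0.5 μM). Cleaved caspase-3 and cleaved PARP-1 detected by Western blot.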

MV4-11 [21] = assay: Potentiation of cytarabine-induced cytotoxicity against human MV4-11 cells assessed as increase in cleaved PARP level at 2.5 uM after 24 hrs by Western blot analysis; assay type: functional, cell-based; outline: as §4
MV4-11 [22] = assay: Potentiation of cytarabine-induced cytotoxicity against human MV4-11 cells assessed as reduction in cell viability at 0.5 uM after 72 hrs by MTT assay; assay type: functional, cell-based; outline: as §3
MV4-11 [23] = assay: Potentiation of cytarabine-induced cytotoxicity against human MV4-11 cells assessed as increase in cleaved caspase 3 level at 0.5 uM after 24 hrs by Western blot analysis; assay type: functional, cell-based; outline: as §4
MV4-11 [24] = assay: Potentiation of cytarabine-induced cytotoxicity against human MV4-11 cells assessed as increase in cleaved PARP level at 0.5 uM after 24 hrs by Western blot analysis; assay type: functional, cell-based; outline: as §4
MV4-11 [25] = assay: Cytotoxicity against human MV4-11 cells assessed as reduction in cell viability at 0.25 to 1 uM cotreated with 4-CPA measured after 72 hrs by MTT assay; assay type: functional, cell-based
[26] = biological target: T1, Histone deacetylase (Homo sapiens); conditions: at 1 µM

SMILES: O=C(CCCCCCC(=O)Nc1ccccc1)NCCc1ccc(B(O)O)cc1
Activity (MV4-11 [1]): inactive

SMILES: CC(=O)Oc1ccc(CCl)cc1
IC50 (MV4-11 [2]): 1.13 µM

SMILES: COC(=O)CCCCCCOc1c(OC)cc(/C=C/C(=O)N2CCC=CC2=O)cc1OC
Activity (U-937 [3]): inactive

SMILES: O=C(CCCCCCC(=O)Nc1ccccc1)NO
Activity (MV4-11 [4]): inactive
Activity (PBMC): Active

inhibition [6]: Dose-dependent effect
inhibition [7]: Dose-dependent effect
inhibition [8]: Dose-dependent effect
inhibition [9]: Dose-dependent effect
inhibition [10]: inactive
inhibition [11]: inactive
Stability [12]: Stable
SMILES: O=C(CCCCCCC(=O)Nc1ccccc1)NOCc1ccc(B(O)O)cc1
IC50 (U-937 [5]): 6.13 µM
IC50 (MV4-11 [2]): 3.07 µM
IC50 (PBMC): > 10 µM
Activity (MV4-11 [13]): inactive
Activity (MV4-11 [14]): inactive
Activity (MV4-11 [15]): inactive
Activity (MV4-11 [16]): Active
Activity (MV4-11 [17]): Active
Activity (MV4-11 [18]): Active
Activity (MV4-11 [19]): Active
Activity (MV4-11 [20]): Active
Activity (MV4-11 [21]): Active

inhibition [6]: Dose-dependent effect
inhibition [7]: Dose-dependent effect
inhibition [8]: Dose-dependent effect
inhibition [9]: Dose-dependent effect
inhibition [10]: inactive
inhibition [11]: inactive
SMILES: COc1cc(/C=C/C(=O)N2CCC=CC2=O)cc(OC)c1OCCCCCCC(=O)NOCc1ccc(B(O)O)cc1
IC50 (U-937 [5]): 1.61 µM
IC50 (MV4-11 [2]): 0.7 µM
IC50 (PBMC): 7.6 to 10 µM
Activity (MV4-11 [22]): Active
Activity (MV4-11 [23]): Active
Activity (MV4-11 [24]): Active

inhibition [26]: 32%
SMILES: COc1cc(/C=C/C(=O)N2CCC=CC2=O)cc(OC)c1OCCCCCCC(=O)NO
Activity (MV4-11 [25]): Active
